Here are results for two molecules from ChEMBL document CHEMBL2396601, “Synthesis and antiprotozoal activity of dicationic m-terphenyl and 1,3-dipyridylbenzene derivatives” (J Med Chem, 2013).

The subject of data set [1] is Leishmania donovani. Description: Antiprotozoal activity against Leishmania donovani promastigotes infected in BALB/c mouse assessed as inhibition of liver parasitemia at 10 mg/kg, po qd for 5 days. Particulars: 120 h. Format: functional. The procedure, abridged:
(§1)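 L. donovani-infected BALB/c mice dosed daily for 5 days, 30 mg/kg ip or 10 mg/kg orally, depending on line.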

Data set [2] has as its system Leishmania donovani. Description: Antiprotozoal activity against Leishmania donovani promastigotes infected in BALB/c mouse assessed as inhibition of liver parasitemia at 30 mg/kg, ip qd for 5 days. It counts as functional. As to conditions: 120 h, route intraperitoneal. The procedure, abridged:
as §1

The nature of data set [3]: Selectivity index, ratio of IC50 for rat L6 cells to IC50 for Trypanosoma brucei rhodesiense STIB900. It counts as toxicity, cell-based. Particulars: L6 cells, read-out: Ratio IC50. In outline:
(§2)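 Selectivity index is IC50 against L6 rat myoblast cells divided by IC50 against the named parasite.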

In another data set the test system is Plasmodium falciparum. Description: Antiprotozoal activity against chloroquine-resistant Plasmodium falciparum K1 after 48 hrs by [3H]-hypoxanthine incorporation assay. Format: functional, organism-based. As to conditions: Plasmodium falciparum, K1.
Data set [4] is described as follows: Selectivity index, ratio of IC50 for rat L6 cells to IC50 for Trypanosoma cruzi Tulahuen C2C4. Format: toxicity, cell-based. Particulars: read-out: Ratio IC50. In outline:
as §2

Data set [5] in a line: Selectivity index, ratio of IC50 for rat L6 cells to IC50 for Plasmodium falciparum K1. It counts as toxicity, cell-based. Particulars: L6 cells, read-out: Ratio IC50. The procedure, abridged:
as §2

Data set [6] deals with Trypanosoma brucei rhodesiense. Description: Antiprotozoal activity against Trypanosoma brucei rhodesiense STIB900 after 72 hrs by Alamar Blue assay. Format: functional, organism-based. Particulars: Trypanosoma brucei, STIB900, 72 h. In outline:
(§3)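 Uses T. b. rhodesiense STIB900, T. cruzi Tulahuen C2C4 LacZ intracellular amastigotes, or L6 rat myoblasts depending on line.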
A general note: The colour change of resazurin is a common sign of viable cells or microbes.

The next data set relates to L6. Description: Cytotoxicity against rat L6 cells after 72 hrs by Alamar Blue assay. It counts as cell-based. Particulars: L6, 72 h. The procedure, abridged:
as §3

The next data set has as its system Leishmania amazonensis. Description: Antiprotozoal activity against intracellular amastigote form of Leishmania amazonensis infected in CD1 mouse macrophages after 72 hrs by […]. It counts as functional, organism-based.
The test system of another data set is Trypanosoma cruzi. Description: Antiprotozoal activity against intracellular amastigote form of Trypanosoma cruzi Tulahuen C2C4 expressing LacZ infected in rat L6 cells after 48 hrs. It counts as functional, organism-based. As to conditions: Tulahuen C2C4, L6, 48 h. The procedure, abridged:
as §3

In a further data set the test system is Mus musculus. Description: Toxicity in BALB/c mouse assessed as mortality at 30 mg/kg, ip qd for 5 days. Format: organism-based. Particulars: in vivo, 120 h. More on the design: dose 30 mg/kg, route intraperitoneal.
A short description of data set [7]: Selectivity index, ratio of IC50 for rat L6 cells to IC50 for Leishmania amazonensis. It counts as toxicity, cell-based. Particulars: read-out: Ratio IC50. In outline: as §2

The term inhibition in vivo denotes how much of the control response was suppressed. As for `CCCCCCCCCCCCCCCCOP(=O)([O-])OCC[N+](C)(C)C` [MILTEFOSINE], the inhibition in vivo at 10 mg/kg in the data set on Leishmania donovani [1] worked out at 96%.

The term IC50 denotes the concentration that gives 50% inhibition. High values mean weaker potency in that assay, low ones greater potency in that assay. Turning to `Cl.Cl.Cl.N=C(Nc1ccc(-c2cc(Cl)cc(-c3cccc(NC(=N)c4ccccn4)c3)c2)cc1)c1ccccn1`, in the data set with Leishmania donovani [2], the inhibition in vivo at 30 mg/kg was 23%. For the same molecule, the selectivity ratio came to 24 in data set [3], 2 in data set [4], 12 in [5] and 13 in data set [7]. Further, the half-inhibitory concentration (IC50) in the data set with Plasmodium falciparum worked out at 219 nM; in data set [6] it was 109 nM; with L6, 2640 nM; in the data set on Leishmania amazonensis, 211 nM; in the data set with Trypanosoma cruzi, 1540 nM. For the same molecule, in the data set on Mus musculus, the Activity result is reported as “Non-toxic”.
